Converted amounts (≈) assume the structure as drawn.
Legend:
[1] = system: Mycobacterium tuberculosis; assay: Antimycobacterial activity against Mycobacterium tuberculosis H37Rv by agar dilution method; format: functional
Summary of the method: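 MIC99 was taken as the lowest concentration giving complete inhibition of bacterial growth.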

[2] = system: Vero; assay: Cytotoxicity against african green monkey Vero cells after 72 hrs by MTT assay; format: cell-based; conditions: Chlorocebus sabaeus
Summary of the method: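 Vero cells exposed for 72 h; tested up to 62.5 µg/mL. Viability was read as cellular conversion of MTT to formazan, and IC50 was reported in µM.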

[3] = biological target: DNA gyrase subunit A (Mycolicibacterium smegmatis, UniProt Q59556); assay: Inhibition of Mycobacterium smegmatis DNA gyrase
DNA gyrase subunit A, sequence (Q59556 whole entry): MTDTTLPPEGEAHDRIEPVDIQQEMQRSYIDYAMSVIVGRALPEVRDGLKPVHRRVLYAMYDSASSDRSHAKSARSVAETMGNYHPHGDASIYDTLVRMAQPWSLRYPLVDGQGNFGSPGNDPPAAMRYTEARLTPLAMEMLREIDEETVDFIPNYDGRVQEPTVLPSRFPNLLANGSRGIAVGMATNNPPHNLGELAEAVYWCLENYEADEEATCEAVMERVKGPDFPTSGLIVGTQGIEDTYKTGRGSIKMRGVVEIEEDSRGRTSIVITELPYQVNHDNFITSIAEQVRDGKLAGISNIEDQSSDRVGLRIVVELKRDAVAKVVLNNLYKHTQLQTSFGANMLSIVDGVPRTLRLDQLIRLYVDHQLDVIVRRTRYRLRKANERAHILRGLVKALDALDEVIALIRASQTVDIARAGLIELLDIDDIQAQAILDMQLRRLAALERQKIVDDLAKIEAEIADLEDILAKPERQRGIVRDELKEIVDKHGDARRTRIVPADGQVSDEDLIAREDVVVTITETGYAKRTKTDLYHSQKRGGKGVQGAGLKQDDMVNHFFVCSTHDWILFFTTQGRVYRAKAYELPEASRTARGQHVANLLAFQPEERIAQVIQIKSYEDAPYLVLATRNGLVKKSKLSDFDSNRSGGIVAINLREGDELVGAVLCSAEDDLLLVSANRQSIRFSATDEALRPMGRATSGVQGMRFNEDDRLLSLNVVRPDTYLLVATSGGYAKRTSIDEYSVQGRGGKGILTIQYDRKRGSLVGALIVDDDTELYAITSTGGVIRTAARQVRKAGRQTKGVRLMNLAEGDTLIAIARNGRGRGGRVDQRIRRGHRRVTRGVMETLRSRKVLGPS
Summary of the method: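 Inhibition of DNA supercoiling by M. smegmatis (MC²) gyrase, run under standard assay conditions. Varying compound amounts were tested against a fixed amount of enzyme, and IC50 was derived from that series. Relaxed circular DNA served as marker, 5% DMSO as solvent control, and moxifloxacin at 5 µg/mL as positive control.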

[4] = system: Mycolicibacterium smegmatis; assay: Antimycobacterial activity against Mycobacterium smegmatis ATCC 14468 by agar dilution method; format: functional
Summary of the method: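 MC² (M. smegmatis) growth inhibition; MIC99 taken as the lowest concentration giving complete inhibition of bacterial growth, in µM.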

[5] = system: Mus musculus; assay: Phototoxic effect in mouse assessed as ear thickness at 140 mg/kg administered before UV light exposure relative to control; format: ADME, organism-based; design: dose 140 mg/kg; conditions: in vivo
Summary of the method: (§1)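 Mice dosed at 140 mg/kg and exposed to UV immediately after dosing. Irradiation ended at 4 h. Ear thickness (mm) was measured at 0 (pre-dose), 4, 24, 48, 72 and 96 h, left and right ears averaged, mean ± SEM. Comparison was against vehicle controls (0.5% aqueous sodium carboxymethylcellulose, 10 mL/kg) and against the 0 h reading.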

[6] = system: Mus musculus; assay: Phototoxic effect in UV light irradiated mouse assessed as ear thickness at 140 mg/kg, after 4 hrs relative to control; format: ADME, organism-based; design: dose 140 mg/kg; conditions: in vivo; summary of the method: as §1
[7] = system: Mus musculus; assay: Phototoxic effect in UV light irradiated mouse assessed as ear thickness at 140 mg/kg, after 48 hrs relative to control; format: ADME, organism-based; design: dose 140 mg/kg; conditions: in vivo; summary of the method: as §1
[8] = system: Mus musculus; assay: Phototoxic effect in UV light irradiated mouse assessed as number of mouse bearing erythema at 140 mg/kg, after 48 hrs relative to control; format: ADME, organism-based; design: dose 140 mg/kg; conditions: in vivo
Summary of the method: (§2)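 Mice received 140 mg/kg and were UV-irradiated immediately after dosing, irradiation ending at 4 h. Both ears were scored for erythema at 0, 4, 24, 48, 72 and 96 h, counted as the number of mice with erythema. Vehicle control was 0.5% aqueous sodium carboxymethylcellulose at 10 mL/kg.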

[9] = system: Mus musculus; assay: Phototoxic effect in UV light irradiated mouse assessed as ear thickness at 140 mg/kg, after 96 hrs relative to control; format: ADME, organism-based; design: dose 140 mg/kg; conditions: in vivo; summary of the method: as §1
[10] = system: Mus musculus; assay: Phototoxic effect in UV light irradiated mouse assessed as number of mouse bearing erythema at 140 mg/kg, after 24 hrs relative to control; format: ADME, organism-based; design: dose 140 mg/kg; conditions: in vivo; summary of the method: as §2
[11] = system: Mus musculus; assay: Phototoxic effect in mouse assessed as number of mouse bearing erythema at 140 mg/kg administered before UV light exposure relative to control; format: ADME, organism-based; design: dose 140 mg/kg; conditions: in vivo; summary of the method: as §2
[12] = system: Mus musculus; assay: Phototoxic effect in UV light irradiated mouse assessed as number of mouse bearing erythema at 140 mg/kg, after 72 hrs relative to control; format: ADME, organism-based; design: dose 140 mg/kg; conditions: in vivo; summary of the method: as §2
[13] = system: Mus musculus; assay: Phototoxic effect in UV light irradiated mouse assessed as ear thickness at 140 mg/kg, after 72 hrs relative to control; format: ADME, organism-based; design: dose 140 mg/kg; conditions: in vivo; summary of the method: as §1
[14] = system: Mus musculus; assay: Phototoxic effect in UV light irradiated mouse assessed as ear thickness at 140 mg/kg, after 24 hrs relative to control; format: ADME, organism-based; design: dose 140 mg/kg; conditions: in vivo; summary of the method: as §1
[15] = system: Mus musculus; assay: Phototoxic effect in UV light irradiated mouse assessed as number of mouse bearing erythema at 140 mg/kg, after 96 hrs relative to control; format: ADME, organism-based; design: dose 140 mg/kg; conditions: in vivo; summary of the method: as §2
[16] = system: Mus musculus; assay: Phototoxic effect in UV light irradiated mouse assessed as number of mouse bearing erythema at 140 mg/kg, after 4 hrs relative to control; format: ADME, organism-based; design: dose 140 mg/kg; conditions: in vivo; summary of the method: as §2
[17] = system: Mycobacterium tuberculosis; assay: Antimycobacterial activity against Mycobacterium tuberculosis ATCC 35801 infected CD1 mouse lungs assessed as viable organisms at 50 mg/kg, ip after 35 days relative to control; format: functional; conditions: route intraperitoneal
Summary of the method: (§3)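 CD-1 mice infected intravenously with M. tuberculosis ATCC 35801; intraperitoneal treatment started 10 days after inoculation and continued for 10 days. At 35 days postinfection, spleens and right lungs were removed aseptically and viable organisms counted (log CFU). Counts were compared with vehicle-treated controls.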

[18] = system: Mycobacterium tuberculosis; assay: Antimycobacterial activity against Mycobacterium tuberculosis ATCC 35801 infected CD1 mouse spleen assessed as viable organisms at 50 mg/kg, ip after 35 days relative to control; format: functional; conditions: route intraperitoneal; summary of the method: as §3

Row | SMILES | MIC99 [1] | IC50 [2] | MIC99 [4] | other results
1 | CC1CN(c2c(F)cc3c(=O)c(C(=O)O)cn4c3c2OCC4C)CC(C)O1 (stereo unspecified) | 4.14 µM (≈ 1.56 µg/mL) | > 166 µM | 4.14 µM (≈ 1.56 µg/mL) | IC50 [3]: > 133 µM
2 | CC1COc2c(N3CCN(Cc4ccc5c(c4)OCO5)CC3)c(F)c([N+](=O)[O-])c3c(=O)c(C(=O)O)cn1c23 (stereo unspecified) | 2.96 µM (≈ 1.56 µg/mL) | 119 µM | 1.48 µM (≈ 0.779 µg/mL) | –
3 | CC1COc2c(N3CCc4ccccc4C3C(=O)NC(C)(C)C)c(F)c([N+](=O)[O-])c3c(=O)c(C(=O)O)cn1c23 (stereo unspecified) | 1.45 µM (≈ 0.781 µg/mL) | 116 µM | 2.89 µM (≈ 1.56 µg/mL) | IC50 [3]: 92.8 µM
4 | CC1COc2c(N3CCC4(CC3)OCCO4)c(F)c(N)c3c(=O)c(C(=O)O)cn1c23 (stereo unspecified) | 3.72 µM (≈ 1.56 µg/mL) | > 149 µM | 11.2 µM (≈ 4.68 µg/mL) | –
5 | CC1COc2c(N3CCN(C(c4ccccc4)c4ccc(Cl)cc4)CC3)c(F)cc3c(=O)c(C(=O)O)cn1c23 (stereo unspecified) | 5.71 µM (≈ 3.13 µg/mL) | – | 45.6 µM (≈ 25 µg/mL) | –
6 | CC1COc2c(N3CCSCC3)c(F)c([N+](=O)[O-])c3c(=O)c(C(=O)O)cn1c23 (stereo unspecified) | 1.91 µM (≈ 0.782 µg/mL) | 153 µM | 1.91 µM (≈ 0.782 µg/mL) | Activity [5]: 0.25 mm; Activity [6]: 0.28 mm; Activity [7]: 0.29 mm; Activity [8]: Non-toxic; Activity [9]: 0.28 mm; Activity [10]: Non-toxic; Activity [11]: Non-toxic; Activity [12]: Non-toxic; IC50 [3]: 122 µM; Activity [13]: 0.28 mm; Activity [14]: 0.29 mm; Activity [15]: Non-toxic; Activity [16]: Non-toxic
7 | CC1COc2c(N3CCc4ccccc4C3C(=O)NC(C)(C)C)c(F)cc3c(=O)c(C(=O)O)cn1c23 (stereo unspecified) | 3.16 µM (≈ 1.56 µg/mL) | 127 µM | 50.7 µM (≈ 25 µg/mL) | –
8 | CC1COc2c(N3CCSCC3)c(F)cc3c(=O)c(C(=O)O)cn1c23 (stereo unspecified) | 2.14 µM (≈ 0.78 µg/mL) | > 172 µM | 4.28 µM (≈ 1.56 µg/mL) | IC50 [3]: 110 µM
9 | Cc1onc(-c2c(F)cccc2F)c1C(=O)N1CCN(c2c(F)c([N+](=O)[O-])c3c(=O)c(C(=O)O)cn4c3c2OCC4C)CC1 (stereo unspecified) | 5.1 µM (≈ 3.13 µg/mL) | 102 µM | 1.27 µM (≈ 0.779 µg/mL) | –
10 | CC1COc2c(N3CCN(C)C(c4ccccc4)C3)c(F)c([N+](=O)[O-])c3c(=O)c(C(=O)O)cn1c23 (stereo unspecified) | 3.23 µM (≈ 1.56 µg/mL) | 130 µM | 6.49 µM (≈ 3.13 µg/mL) | –
11 | CC1COc2c(N3CCn4cc(C(=O)O)nc4C3)c(F)c([N+](=O)[O-])c3c(=O)c(C(=O)O)cn1c23 (stereo unspecified) | 0.19 µM (≈ 0.0899 µg/mL) | 132 µM | 6.61 µM (≈ 3.13 µg/mL) | Log10 cfu [17]: 6.08; Log10 cfu [18]: 6.11
12 | CC1COc2c(N3CCC(n4c(=O)[nH]c5cc(Cl)ccc54)CC3)c(F)c([N+](=O)[O-])c3c(=O)c(C(=O)O)cn1c23 (stereo unspecified) | 0.34 µM (≈ 0.19 µg/mL) | 112 µM | 1.39 µM (≈ 0.776 µg/mL) | –
13 | CC1COc2c(N3CCC(O)(c4ccc(Cl)cc4)CC3)c(F)cc3c(=O)c(C(=O)O)cn1c23 (stereo unspecified) | 6.62 µM (≈ 3.13 µg/mL) | – | 26.4 µM (≈ 12.5 µg/mL) | –
14 | COc1cc2c(cc1OC)CN(c1c(F)cc3c(=O)c(C(=O)O)cn4c3c1OCC4C)CC2 (stereo unspecified) | 1.72 µM (≈ 0.782 µg/mL) | > 138 µM | 13.8 µM (≈ 6.25 µg/mL) | –
15 | CC1COc2c(N3CCN(C)CC3)c(F)cc3c(=O)c(C(=O)O)cn1c23.Cl (stereo unspecified) | – | – | – | Activity [5]: 0.29 mm; Activity [6]: 0.32 mm; Activity [7]: 0.3 mm; Activity [9]: 0.35 mm; Activity [13]: 0.35 mm; Activity [14]: 0.29 mm
16 | CCn1cc(C(=O)O)c(=O)c2cc(F)c(N3CCNC(C)C3)c(F)c21 (stereo unspecified) [LOMEFLOXACIN] | – | – | – | Activity [5]: 0.31 mm; Activity [6]: 0.4 mm; Activity [7]: 0.53 mm; Activity [8]: Toxic; Activity [9]: 0.6 mm; Activity [10]: Toxic; Activity [11]: Non-toxic; Activity [12]: Toxic; Activity [13]: 0.64 mm; Activity [14]: 0.48 mm; Activity [15]: Toxic; Activity [16]: Toxic
17 | CC1COc2c(N3CCN(C)CC3)c(F)cc3c(=O)c(C(=O)O)cn1c23 (stereo unspecified) [OFLOXACIN] | 2.16 µM (≈ 0.781 µg/mL) | > 155 µM | 2.16 µM (≈ 0.781 µg/mL) | Log10 cfu [17]: 6.61; Log10 cfu [18]: 7.61
